Compound activity: PubChem BioAssay, Johns Hopkins Ion Channel Center
KCNQ1 block = inhibitors of human KCNQ1 channel, primary screen, cell-based, thallium flux, high-throughput. Potassium voltage-gated channel subfamily KQT member 1 (Homo sapiens), P51787. CHO-K1 KCNQ1, FluxOR thallium flux fluorescence; stronger effect = higher value. B-score at 10 µM. 1.3% of 310,000 active;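 active means compounds whose thallium flux B-score, printed positive for inhibition, exceeds three library SD while starting fluorescence stays within three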;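 further: channel opened by potassium depolarization with thallium stimulus after 20 min compound exposure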
hERG rescue = hERG rescue from dofetilide block, primary screen, cell-based, CHO-hERG, FluxOR thallium flux, dofetilide IC70 | dofetilide IC70 present | activation (rescue from dofetilide block), less the hit threshold, % at 10 µM | 0.51% of 310,000 active;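 active means activation above the mean of controls blocked by dofetilide plus 5 SD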;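 further: thallium influx through hERG after potassium depolarization seen as dye fluorescence rise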
KCNK9 block = KCNK9 potassium channel inhibitors, primary screen, HEK293 cells, thallium flux; FluxOR thallium flux fluorescence; stronger effect = lower value; 1.2% of 310,000 active; B-score at 10 µM; AID 488922, 2010;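 active means ratio B-score over 3 SD below the library mean, with starting fluorescence within 5 SD of its mean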;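 further: negative B-score means less thallium flux so channel inhibition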
KCNK3 block = human KCNK3 channel inhibitors, primary screen, CHO cells, FluxOR thallium flux, B-score; FluxOR fluorescence; stronger effect = lower value; B-score at 10 µM; 0.84% of 340,000 active; AID 602410, 2012;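 active means B-score under library mean minus 4 SD, starting fluorescence ratio at most library mean plus 5 SD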;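 further: more negative B-score means stronger inhibition of thallium flux through KCNK3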
Target sequence (O14649 whole entry, looked up): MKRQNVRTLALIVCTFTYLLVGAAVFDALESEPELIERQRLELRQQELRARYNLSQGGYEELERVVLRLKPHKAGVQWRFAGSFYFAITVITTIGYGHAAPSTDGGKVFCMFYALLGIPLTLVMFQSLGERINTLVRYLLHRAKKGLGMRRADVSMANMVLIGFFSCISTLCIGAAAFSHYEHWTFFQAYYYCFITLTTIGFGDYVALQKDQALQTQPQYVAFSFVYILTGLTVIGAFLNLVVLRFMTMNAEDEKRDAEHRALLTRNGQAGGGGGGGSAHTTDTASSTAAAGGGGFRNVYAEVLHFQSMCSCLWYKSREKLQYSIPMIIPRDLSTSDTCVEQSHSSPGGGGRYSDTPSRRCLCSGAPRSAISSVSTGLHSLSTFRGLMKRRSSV
KCNQ1 act = potentiators or activators of KCNQ1 channel, primary screen, cell-based, thallium flux, high-throughput | Potassium voltage-gated channel subfamily KQT member 1 (Homo sapiens), P51787 | 0.35% of 310,000 active | CHO-K1 KCNQ1, thallium flux FluxOR fluorescence; stronger effect = higher value | B-score at 10 µM;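 active means fluorescence ratio B-score, a plate-corrected score, at least three library SD, with initial intensity B-score within 5 SD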
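Test system: CHO-K1 cells stably expressing KCNQ1 / Medium: assay buffer / Also added: depolarizing K+/Tl+ stimulus, K2SO4 and Tl2SO4 each 12.5 mM in 5x stock / Incubation: 90 min dye loading and 20 min compound exposure, both at room temperature / Signal: thallium influx via FluxOR fluorescence, kinetic imaging / Evaluation: B score of baseline-normalized fluorescence ratio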
KCNK9 inh conf = KCNK9 potassium channel inhibitors, confirmation, HEK293 cells, thallium flux, duplicate. shares compounds with KCNK9 block. FluxOR thallium flux fluorescence. inhibition, % at 10 µM. 43% of 4,900 active. AID 492992, 2010;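 active means thallium signal inhibited by more than 5 SD of the compound-free buffer control wells, on both duplicate plates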;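 further: 0% = assay buffer control wells without compound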
Kir2-1 spec = mouse Kir2.1 channel inhibition, confirmation, selectivity assay for KCNK9 modulator project, cell-based, HEK293, thallium flux. shares compounds with KCNK9 block. Kir2.1 cells, FluxOR thallium flux fluorescence. inhibition, % at 10 µM. 4% of 4,900 active. AID 492993, 2010;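 active means thallium signal drop more than 5 SD beyond the mean of the no-compound control wells, seen in both duplicate plates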;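 further: signal is fluorescence rise after thallium addition divided by baseline fluorescence; plate controls were assay buffer only for no effect and full block by chlorpromazine control for full effect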
KCNK9 uninduced = thallium flux in non-induced HEK293 cells, confirmation, counter-screen for KCNK9 inhibitor project, cell-based, second counter screen, non-induced KCNK9-HEK293 | 40% of 4,900 active | inhibition, % at 10 µM | AID 492997, 2010 | shares compounds with KCNK9 block | FluxOR thallium flux;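 active means thallium signal drop beyond 5 SD of the untreated control mean, on both duplicate plates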;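 further: plate controls were buffer only IC0 wells for no effect and SID17386958 at its maximal inhibitory level for full effect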
KCNK3 inh conf = retest of human KCNK3 channel inhibitors, confirmation, CHO cells, FluxOR thallium flux, triplicate. shares compounds with KCNK3 block. FluxOR fluorescence; 0% buffer, 100% carvedilol maximal block. ratio percent of control, % at 10 µM. 99% of 2,400 active;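 active means ratio percent of control, averaged over triplicates, above buffer control mean plus 5 SD, cut at about 64% in these data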;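 further: ratio is the fluorescence rise from min to max over baseline after thallium stimulus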
KCNK3 noninduced = thallium flux inhibition in non-induced cells, primary screen, counter-screen for KCNK3 inhibitor project, cell-based, non-induced KCNK3 line, FluxOR thallium, triplicate; shares compounds with KCNK3 block; non-induced KCNK3 parental cells; stronger effect = lower value; thallium flux ratio (lower = more inhibition) at 10 µM; 40% of 2,400 active; AID 651747, 2012;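 active means thallium flux ratio, averaged over three wells, more than 5 SD below the buffer control mean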;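 further: host cells are CHO cells without KCNK3 induction; ratio is peak minus trough fluorescence over baseline then normalized to buffer controls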
An asterisk follows results filed as active; i = inactive; / = no result given. Most compounds without a hit are left out; they make up all but 3.1% or so of the library.

SMILES | KCNQ1 block | hERG rescue | KCNK9 block | KCNK3 block | KCNQ1 act | KCNK9 inh conf | Kir2-1 spec | KCNK9 uninduced | KCNK3 inh conf | KCNK3 noninduced
Fc1cccc2sc(N3CCCCC3)nc12 | i | -8 | i | i | i | / | / | / | / | /
CCCCCCC(=O)Nc1nc(C)c(-c2csc(Nc3cc(OC)ccc3OC)n2)s1 | i | -10 | i | i | i | / | / | / | / | /
Cc1ccc2c(c1)NC(=O)C(CC(=O)N(C)Cc1ccccc1)O2 (stereo not given) | i | -7 | i | i | i | / | / | / | / | /
COc1cccc(NC(=O)OCCN2CCN(Cc3ccccc3)CCC2=O)c1 | i | -6 | i | i | i | / | / | / | / | /
COc1ccc2c(c1)c(CC(=O)Nc1cc(C)ccc1C)c(C)n2C(=O)c1ccc(Cl)cc1 | i | -12 | i | i | i | / | / | / | / | /
Cc1ccc(C)c(N2CCN(S(=O)(=O)c3ccc4c(c3)CC(C)N4C(=O)C3CC3)CC2)c1 (stereo not given) | i | -13 | i | -9.3* | i | i | i | i | 75* | i
Cc1ccc(S(=O)(=O)N(CCO)Cc2ccccc2)cc1 | i | -1 | i | i | i | / | / | / | / | /
Cc1cc(SCC(=O)N2CCC(c3noc4ccc(F)cc34)CC2)nc2ccccc12 | i | -12 | i | i | i | i | i | i | / | /
CCN(C(=S)NCc1ccccc1)c1cccc2ccccc12 | i | -11 | -18* | -13* | i | 64%* | i | 46%* | 101* | i
CCc1cc2c(N3CCN(c4ccccc4)CC3)ncnc2s1 | i | -16 | i | -13* | i | i | i | 23%* | 135* | 0.15*
COc1ccccc1C(c1nnnn1Cc1ccco1)N1CCN(c2cccc(C)c2C)CC1 (stereo not given) | i | -8 | -14* | -11* | i | 43%* | i | 38%* | 130* | 0.14*
CCCNC(=O)CSc1nc2ccccc2c(=O)n1CCC | i | -5 | i | -8.8* | i | / | / | / | 86* | i
Cc1ccc(OCC(=O)c2ccc3c(c2)CCCC3)cc1C | i | -3 | i | i | i | i | i | i | / | /
O=c1/c(=C\c2ccc(O)cc2)sc2n1C(c1ccccc1)C(c1ccccc1)=NN=2 (stereo not given) | i | -20 | -13* | i | i | 56%* | i | 52%* | 132* | 0.15*
O=C(c1c(F)cccc1F)N(C1CCCCC1)C1CCCCC1 | i | -6 | -12* | -12* | i | 68%* | i | 28%* | 133* | 0.12*
Cc1ccccc1-n1c(=O)c2ccccc2n2nnnc12 | i | -8 | i | i | i | / | / | / | / | /
CCCn1c(SCC#N)nc2c(c1=O)C1(CCCC1)Cc1ccccc1-2 | i | -4 | -9.9* | -10* | i | 52%* | i | 29%* | 95* | i
N#CC1=C2SCN(c3ccccc3)CN2C(=O)CC1c1ccccc1Cl (stereo not given) | i | -7 | i | i | i | i | i | i | / | /
O=[N+]([O-])c1ccc(Nc2ccccc2)c2nonc12 | i | -3 | i | i | i | / | / | / | / | /
CCOc1ccc(C(CC(=O)O)NC(=O)COc2ccccc2OC)cc1OC (stereo not given) | i | -1 | i | i | i | / | / | / | / | /
CC(Oc1ccc(Cl)cc1)c1ccnn1S(=O)(=O)c1ccc(Cl)cc1 (stereo not given) | i | -12 | -15* | -13* | i | 58%* | 44%* | 58%* | 114* | 0.16*
C(=Cc1c[nH]c2ccccc12)c1nccc2ccccc12 | / | / | / | -14* | / | / | / | / | 167* | 0.044*
CC(=O)c1ccc(OCCCC(=O)Nc2cc(S(=O)(=O)N(C)C)ccc2C)cc1 | i | -3 | i | i | i | / | / | / | / | /
CCOC(=O)c1cc2occc2n1Cc1c(F)cccc1Cl | i | -12 | i | -9.8* | i | / | / | / | 77* | i
C#CCOc1nc(Nc2cccc([N+](=O)[O-])c2)nc(OCC#C)n1 | i | -12 | -18* | -11* | i | 51%* | i | i | 107* | i
SMILES | KCNQ1 block | hERG rescue | KCNK9 block | KCNK3 block | KCNQ1 act | KCNK9 inh conf | Kir2-1 spec | KCNK9 uninduced | KCNK3 inh conf | KCNK3 noninduced
CCCNC(=O)c1ccccc1NC(=O)c1cccc(-n2cnnn2)c1 | / | / | / | i | / | / | / | / | / | /
CCc1nc(Sc2nnnn2-c2ccccc2)c2c3c(sc2n1)CCCC3 | i | -5 | i | i | i | i | i | i | / | /
CCOC(=O)/C(C(=O)Nc1ccccc1Cl)=C1/NC(C)(C)Cc2ccccc21 | i | -7 | -10* | -9.1* | i | 38%* | i | 40%* | 116* | i
CC(CCc1ccco1)NC(=O)c1cc2c(-c3ccccc3F)nn(C)c2s1 (stereo not given) | i | -10 | -8.4* | -13* | i | 28%* | i | i | 120* | 0.14*
Cc1nc2nc(C)c(CCC(=O)N3CCOCC3)c(C)n2n1 | i | -3 | i | i | i | / | / | / | / | /
CC12CCC(C(=NO)C1=O)C2(C)C (stereo not given) | / | / | / | i | / | / | / | / | / | /
CCCOC(=O)/C(=C\C=C\c1ccco1)NC(=O)c1ccccc1 | i | -18 | i | -10* | i | / | / | / | 107* | 0.15*
